One molecule from ChEMBL document CHEMBL2203171, “The use of small molecule probes to study spatially separated stimulus-induced signaling pathways” (Bioorg Med Chem Lett, 2012) can be followed below.

What all share (assay type): cell-based
The target of test [1] is T1, Toll-like receptor 9 (Mus musculus) (UniProt Q9EQU3).
T1 sequence (whole entry): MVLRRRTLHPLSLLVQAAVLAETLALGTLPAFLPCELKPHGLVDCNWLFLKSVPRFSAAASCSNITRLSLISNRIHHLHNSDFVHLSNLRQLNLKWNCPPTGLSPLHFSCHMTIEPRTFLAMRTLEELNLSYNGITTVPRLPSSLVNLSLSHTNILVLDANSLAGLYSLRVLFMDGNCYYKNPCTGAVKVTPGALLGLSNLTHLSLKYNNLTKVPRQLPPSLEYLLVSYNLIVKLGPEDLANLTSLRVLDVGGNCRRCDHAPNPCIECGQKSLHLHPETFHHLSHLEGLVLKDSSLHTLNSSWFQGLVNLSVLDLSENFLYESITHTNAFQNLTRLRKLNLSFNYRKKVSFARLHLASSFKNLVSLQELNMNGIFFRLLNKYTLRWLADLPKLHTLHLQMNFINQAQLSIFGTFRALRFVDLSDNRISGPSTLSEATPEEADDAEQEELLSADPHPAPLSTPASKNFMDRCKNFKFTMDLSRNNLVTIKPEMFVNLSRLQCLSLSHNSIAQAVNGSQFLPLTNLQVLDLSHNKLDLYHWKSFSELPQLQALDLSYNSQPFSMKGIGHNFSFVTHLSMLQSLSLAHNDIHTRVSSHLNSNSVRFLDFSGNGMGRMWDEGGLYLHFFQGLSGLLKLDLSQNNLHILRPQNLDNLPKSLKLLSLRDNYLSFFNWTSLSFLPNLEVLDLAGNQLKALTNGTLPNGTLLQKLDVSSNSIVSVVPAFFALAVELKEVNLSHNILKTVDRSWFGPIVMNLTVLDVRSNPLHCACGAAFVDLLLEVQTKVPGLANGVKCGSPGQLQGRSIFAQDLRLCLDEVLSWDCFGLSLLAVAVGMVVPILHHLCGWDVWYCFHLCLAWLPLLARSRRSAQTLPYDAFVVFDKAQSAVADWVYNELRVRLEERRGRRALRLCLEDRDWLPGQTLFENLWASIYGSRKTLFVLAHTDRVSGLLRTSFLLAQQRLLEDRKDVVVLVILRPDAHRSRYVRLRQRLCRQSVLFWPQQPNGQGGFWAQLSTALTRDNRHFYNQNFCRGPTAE
The test can be described thus: Inhibition of MyD88 recruitment to TLR9 in C57BL/6 mouse BMDM cells assessed as inhibition of CpG-induced p38 MAPK activity up to 90 mins. An outline of the steps: (§1)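 Bone marrow macrophages from C57BL/6 mice, grown in 70% growth medium (DMEM, 10% FBS) plus 30% L929-conditioned medium and given fresh medium 12-14 h before stimulation. Stimuli: IL-1 40 ng/ml, HKSA ~10^8 cfu/ml, pI:pC 50 μg/ml or CpG 10 μg/ml, ± compound at 10 μM (final) added from a 200x DMSO stock. IκBα and p38 profiled by immunoblot. Three independent experiments, quantitated and normalized.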

Test [2] has as its target T2, Interleukin-1 receptor type 1 (Mus musculus) (UniProt P13504).
T2 sequence (whole entry): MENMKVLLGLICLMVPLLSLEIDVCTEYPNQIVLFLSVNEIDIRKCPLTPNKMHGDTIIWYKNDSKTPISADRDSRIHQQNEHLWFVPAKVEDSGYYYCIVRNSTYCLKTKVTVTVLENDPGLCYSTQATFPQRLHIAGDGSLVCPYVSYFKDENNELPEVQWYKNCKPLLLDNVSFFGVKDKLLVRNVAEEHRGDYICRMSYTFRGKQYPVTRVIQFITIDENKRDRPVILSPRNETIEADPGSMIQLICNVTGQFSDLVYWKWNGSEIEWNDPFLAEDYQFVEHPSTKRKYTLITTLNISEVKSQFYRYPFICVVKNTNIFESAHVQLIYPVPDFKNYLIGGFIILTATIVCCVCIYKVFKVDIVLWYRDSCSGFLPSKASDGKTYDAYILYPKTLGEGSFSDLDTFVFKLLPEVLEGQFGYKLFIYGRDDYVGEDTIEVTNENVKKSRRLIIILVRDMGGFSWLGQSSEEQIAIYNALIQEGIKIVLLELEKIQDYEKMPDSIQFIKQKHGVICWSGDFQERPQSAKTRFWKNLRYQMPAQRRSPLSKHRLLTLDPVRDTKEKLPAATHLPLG
The experiment in a line: Inhibition of MyD88 recruitment to IL-1R in C57BL/6 mouse BMDM cells assessed as inhibition of IL1-induced p38 MAPK activity up to 90 mins. An outline of the steps:
as §1

In test [3] the target is T3, Inhibitor of nuclear factor kappa-B kinase subunit beta (Mus musculus) (UniProt O88351).
T3 sequence (whole entry): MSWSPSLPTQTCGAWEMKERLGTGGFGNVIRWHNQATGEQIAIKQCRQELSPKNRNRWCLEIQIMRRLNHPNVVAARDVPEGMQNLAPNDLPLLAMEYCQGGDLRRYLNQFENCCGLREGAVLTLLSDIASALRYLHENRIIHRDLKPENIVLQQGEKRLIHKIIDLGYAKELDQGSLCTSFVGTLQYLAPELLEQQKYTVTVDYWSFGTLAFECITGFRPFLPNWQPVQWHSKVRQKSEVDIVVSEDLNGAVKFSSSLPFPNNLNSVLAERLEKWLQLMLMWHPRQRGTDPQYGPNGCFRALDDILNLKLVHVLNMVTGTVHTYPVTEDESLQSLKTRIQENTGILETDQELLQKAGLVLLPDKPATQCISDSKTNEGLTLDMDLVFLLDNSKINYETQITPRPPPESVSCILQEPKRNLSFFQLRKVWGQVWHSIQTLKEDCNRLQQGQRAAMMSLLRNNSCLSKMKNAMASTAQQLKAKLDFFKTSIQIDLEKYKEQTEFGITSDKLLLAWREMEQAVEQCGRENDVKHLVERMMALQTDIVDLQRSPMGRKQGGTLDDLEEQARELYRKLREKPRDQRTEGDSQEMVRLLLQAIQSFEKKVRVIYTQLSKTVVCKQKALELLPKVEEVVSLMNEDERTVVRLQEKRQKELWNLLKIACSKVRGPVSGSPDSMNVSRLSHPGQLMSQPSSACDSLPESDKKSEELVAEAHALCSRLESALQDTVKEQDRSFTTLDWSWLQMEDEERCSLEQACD
The experiment in a line: Inhibition of IKKbeta in C57BL/6 mouse BMDM cells assessed as inhibition of LPS-induced RelA phosphorylation at 25 uM after 5 mins by Western blot analysis. The procedure, abridged:
(§2)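 C57BL/6 marrow-derived macrophages were cultured in 70% growth medium/30% L929-conditioned medium and refreshed 12-14 h before stimulation. Stimuli were TNF 40 ng/ml or LPS 100 ng/ml, ± compound at 25 μM from a 200x DMSO stock. Western blots tracked IKK, p38, IκBα and phospho-RelA. Results from three independent experiments were quantitated and normalized.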
For orientation: A western blot detects proteins with antibodies after separation by electrophoresis.

For test [4], the target named is T3, Inhibitor of nuclear factor kappa-B kinase subunit beta (Mus musculus). The test can be described thus: Inhibition of IKKbeta in C57BL/6 mouse BMDM cells assessed as inhibition of LPS-induced IkappaBalpha phosphorylation at 25 uM after 5 mins by Western blot analysis. An outline of the steps: as §2
For test [5] the target is unchanged. The test can be described thus: Inhibition of IKKbeta in C57BL/6 mouse BMDM cells assessed as inhibition of TNFalpha-induced IkappaBalpha degradation at 50 uM up to 90 mins by Western blot analysis.

Active and inactive are the calls of the source. The calls are words filed in the database; no cut-off is given here.

`O=C(CCCCCN1C(=O)C=CC1=O)Oc1ccc2cc(C(C(=O)NCc3ccccc3)N(C(=O)Cc3ccc4c(c3)OCO4)C3CC3)ccc2c1` (stereo not given): the inhibition result in test [1], in test [2] and in test [5] was “inactive” in each case. Besides, the inhibition result in test [3] and in test [4] was “Active” in each case.
